Calls of active or inactive are those of the source. The rule behind the calls is not given here.

In ChEMBL document CHEMBL1141591, “Lipophilic modifications to dinucleoside polyphosphates and nucleotides that confer antagonist properties at the platelet P2Y12 receptor” (J Med Chem, 2008) one finds Activity and inhibition data, which are given here for 12 compounds.

Experiment [1] addresses P2Y purinoceptor 6 (Homo sapiens, UniProt Q15077). In words: Agonist activity at P2Y6 receptor expressed in human 1321 cells at 100 uM by calcium mobilization assay. The experiment is classed as functional, cell-based. In a few lines:
(§1)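 1321N1 human astrocytoma cells expressing the recombinant receptor were loaded with Fluo-3 AM (2.5 µM final) for 60 min at 25 °C. Assay buffer: KCl 10, NaCl 118, CaCl2 2.5, MgCl2 1, HEPES 20, glucose 10 mM, pH 7.4. Cells were washed and then stimulated with compound. Intracellular calcium was read as the change in fluorescence (FLIPR). Values are EC50 in µM. SR means 5–20% of maximal response at the top concentration, usually 100 µM. NR means no response.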
Background: A change in cytosolic calcium serves as a functional read-out for many receptors and channels.

Experiment [2] concerns the target P2Y purinoceptor 2 (Homo sapiens, UniProt P41231). In words: Agonist activity at P2Y2 receptor expressed in human 1321 cells at 100 uM by calcium mobilization assay. It is filed as functional, cell-based. In a few lines:
as §1

Experiment [3] deals with P2Y purinoceptor 4 (Homo sapiens) (UniProt P51582). Nature of the experiment: Agonist activity at P2Y4 receptor expressed in human 1321 cells at 100 uM by calcium mobilization assay. It is filed as functional, cell-based.
Sequence of P2Y purinoceptor 4 (Homo sapiens) (P51582 whole entry): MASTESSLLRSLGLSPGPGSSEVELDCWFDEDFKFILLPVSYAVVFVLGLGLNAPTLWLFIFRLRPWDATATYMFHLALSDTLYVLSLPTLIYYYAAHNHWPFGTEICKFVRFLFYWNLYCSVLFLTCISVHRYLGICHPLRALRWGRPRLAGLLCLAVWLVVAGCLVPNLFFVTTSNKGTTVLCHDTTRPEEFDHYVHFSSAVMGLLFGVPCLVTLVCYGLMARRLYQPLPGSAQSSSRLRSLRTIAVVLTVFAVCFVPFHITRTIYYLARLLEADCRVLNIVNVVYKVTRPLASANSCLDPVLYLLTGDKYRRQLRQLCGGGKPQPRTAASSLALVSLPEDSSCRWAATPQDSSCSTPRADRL
The target of experiment [4] is P2Y purinoceptor 1 (Homo sapiens, UniProt P47900). In words: Agonist activity at human recombinant P2Y1 receptor expressed in human 1321 cells at 100 uM by calcium mobilization assay. The experiment is classed as functional, cell-based. The gist of the method: as §1
Sequence of P2Y purinoceptor 1 (P47900 whole entry): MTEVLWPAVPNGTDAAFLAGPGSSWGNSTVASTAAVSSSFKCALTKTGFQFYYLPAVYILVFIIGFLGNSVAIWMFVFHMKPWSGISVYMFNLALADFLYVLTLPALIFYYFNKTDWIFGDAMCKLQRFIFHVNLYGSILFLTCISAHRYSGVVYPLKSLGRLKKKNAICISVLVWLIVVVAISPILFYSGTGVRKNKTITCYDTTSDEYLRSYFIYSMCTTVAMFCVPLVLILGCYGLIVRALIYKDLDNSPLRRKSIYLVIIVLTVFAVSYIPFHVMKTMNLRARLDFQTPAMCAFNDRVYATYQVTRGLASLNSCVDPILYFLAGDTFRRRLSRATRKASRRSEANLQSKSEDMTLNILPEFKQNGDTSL
The target of experiment [5] is P2Y purinoceptor 12 (Homo sapiens) (UniProt Q9H244). In words: Antagonist activity at P2Y12 receptor assessed as inhibition of ADP-induced human platelet aggregation by washed platelet assay at 100 uM. It is filed as functional. In a few lines:
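Blood from healthy volunteers was anticoagulated with ACD and spun at 180g for 15 min to give PRP. Platelets were washed three times in HEPES-buffered saline, pH 7.4, with 0.2% BSA and 5 µM PGI2, then resuspended with 0.25 U/mL apyrase. The suspension held 1 mg/mL fibrinogen at 37 °C, stirred at 1000 rpm. Compound (usually 1 nM–100 µM) was added for 2 min, then ADP at EC90 (usually 1–10 µM). Optical aggregation was recorded for 8 min. IC50 came from a four-parameter logistic fit.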

Sequence of P2Y purinoceptor 2 (P41231 whole entry): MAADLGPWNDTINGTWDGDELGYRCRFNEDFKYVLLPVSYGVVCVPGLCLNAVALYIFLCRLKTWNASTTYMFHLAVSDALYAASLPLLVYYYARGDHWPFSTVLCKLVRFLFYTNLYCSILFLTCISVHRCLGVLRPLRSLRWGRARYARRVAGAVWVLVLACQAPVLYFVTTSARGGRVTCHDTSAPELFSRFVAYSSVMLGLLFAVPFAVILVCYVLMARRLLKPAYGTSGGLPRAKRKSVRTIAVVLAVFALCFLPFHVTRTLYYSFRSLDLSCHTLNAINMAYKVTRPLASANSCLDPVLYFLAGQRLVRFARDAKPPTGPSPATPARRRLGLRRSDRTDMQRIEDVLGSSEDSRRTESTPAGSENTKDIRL
Sequence of P2Y purinoceptor 6 (Q15077 whole entry): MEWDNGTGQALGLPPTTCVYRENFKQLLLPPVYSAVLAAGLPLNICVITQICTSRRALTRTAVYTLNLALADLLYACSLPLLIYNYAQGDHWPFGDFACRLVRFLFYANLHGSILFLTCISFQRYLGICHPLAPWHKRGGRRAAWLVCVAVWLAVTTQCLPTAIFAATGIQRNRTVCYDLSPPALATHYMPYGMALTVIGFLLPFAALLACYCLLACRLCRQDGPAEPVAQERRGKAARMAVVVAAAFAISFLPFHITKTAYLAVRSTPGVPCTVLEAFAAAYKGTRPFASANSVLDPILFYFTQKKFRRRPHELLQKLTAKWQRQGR
Sequence of P2Y purinoceptor 12 (Homo sapiens) (Q9H244 whole entry): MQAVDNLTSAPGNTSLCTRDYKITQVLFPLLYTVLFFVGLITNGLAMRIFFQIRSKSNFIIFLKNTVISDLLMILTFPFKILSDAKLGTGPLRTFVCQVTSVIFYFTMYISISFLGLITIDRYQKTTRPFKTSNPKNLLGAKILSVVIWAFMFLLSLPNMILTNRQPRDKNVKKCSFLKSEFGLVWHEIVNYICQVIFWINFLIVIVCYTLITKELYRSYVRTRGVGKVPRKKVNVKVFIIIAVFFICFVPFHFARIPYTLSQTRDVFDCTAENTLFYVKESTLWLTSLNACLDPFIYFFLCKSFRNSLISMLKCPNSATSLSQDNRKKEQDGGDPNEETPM

In the case of `O=C(Nc1ccccc1)Nc1ncnc2c1ncn2[C@@H]1O[C@H](COP(=O)(O)O)[C@H]2OC(Cc3ccccc3)O[C@H]21` (stereo not given in full), the outcome in experiment [1], in experiment [2], in experiment [3] and in experiment [4] was inactive.
For `O=C(Nc1ncnc2c1ncn2[C@@H]1O[C@H](COP(=O)(O)O)C2OC(Cc3ccccc3)OC21)NC1CCCC1` (single isomer, unassigned), the outcome in experiment [1], in experiment [2], in experiment [3] and in experiment [4] was inactive.
As to `CCCCCCNC(=O)Nc1ncnc2c1ncn2[C@@H]1O[C@H](COP(=O)(O)O)C2OC(C#Cc3ccccc3)OC21` (single isomer, unassigned), the outcome in experiment [1], in experiment [2], in experiment [3] and in experiment [4] was inactive.
As for `O=C(Nc1ccccc1)Nc1ncnc2c1ncn2[C@@H]1O[C@H](COP(=O)(O)O)C2OC(/C=C/c3ccccc3)OC21` (single isomer, unassigned), the result in experiment [1], in experiment [2], in experiment [3] and in experiment [4] was inactive.
On to `O=C(Nc1ccccc1)Nc1ncnc2c1ncn2[C@@H]1O[C@H](COP(=O)(O)O)[C@@H](O)[C@H]1O`, for which the outcome in experiment [1], in experiment [2], in experiment [3] and in experiment [4] was inactive.
Turning to `CCCCCCNC(=O)Nc1ncnc2c1ncn2[C@@H]1O[C@H](COP(=O)(O)O)C2OC(/C=C/c3ccccc3)OC21` (single isomer, unassigned), the outcome in experiment [1], in experiment [2], in experiment [3] and in experiment [4] was inactive.
A word on the inhibition: it is the drop in the measured response relative to a control, in per cent. Regarding `Nc1ncnc2c1ncn2[C@@H]1O[C@H](COP(=O)(O)O)[C@H]2O[C@@H](c3ccccc3)O[C@H]21`, the outcome in experiment [1], in experiment [2], in experiment [3] and in experiment [4] was inactive. The inhibition in experiment [5] was found to be 75%.
Consider `CCCCCCNC(=O)Nc1ncnc2c1ncn2[C@@H]1O[C@H](COP(=O)(O)O)[C@H]2OC(Cc3ccccc3)O[C@H]21` (stereo not given in full), for which the result in experiment [1], in experiment [2], in experiment [3] and in experiment [4] was inactive.
For `Nc1ncnc2c1ncn2[C@@H]1O[C@H](COP(=O)(O)O)[C@H]2OC(/C=C/c3ccccc3)O[C@H]21` (stereo not given in full), the result in experiment [1], in experiment [2], in experiment [3] and in experiment [4] was inactive.
For `O=C(Nc1ccccc1)Nc1ncnc2c1ncn2[C@@H]1O[C@H](COP(=O)(O)O)C2OC(C#Cc3ccccc3)OC21` (single isomer, unassigned), the result in experiment [1], in experiment [2], in experiment [3] and in experiment [4] was inactive.
`Nc1ncnc2c1ncn2[C@@H]1O[C@H](COP(=O)(O)O)[C@H]2O[C@@H](Cc3ccccc3)O[C@H]21`: the result in experiment [1], in experiment [2], in experiment [3] and in experiment [4] was inactive. Moreover, the inhibition in experiment [5] was found to be 47%.
With `CCNC(=O)Nc1ncnc2c1ncn2[C@@H]1O[C@H](COP(=O)(O)O)C2O[C@H](/C=C/c3ccccc3)OC21` (single isomer, unassigned), the result in experiment [1], in experiment [2], in experiment [3] and in experiment [4] was inactive.
